The source of these data is ChEMBL document CHEMBL4732167, “Structure based design, synthesis, and biological evaluation of imidazole derivatives targeting dihydropteroate synthase enzyme” (Bioorg Med Chem Lett, 2021).

What is called MFC is the smallest concentration meeting the test's criterion for killing the fungus. The term MIC denotes the lowest concentration that inhibits growth of the organism. In general, IC50 refers to the concentration that gives 50% inhibition.

One test has as its system Aspergillus clavatus. The experiment in a line: Antifungal activity against Aspergillus clavatus MTCC 1323 assessed as fungal growth inhibition. The test is classed as functional.
Test [1] concerns Mycobacterium tuberculosis. The experiment in a line: Antibacterial activity against Mycobacterium tuberculosis H37Rv assessed as bacterial growth inhibition. The class given is functional.
The nature of test [2]: Antioxidant activity assessed as nitric oxide radical scavenging activity at 100 ug/ml (reference value: 25.8 to 41.6 %). The test is classed as functional. Particulars: dose 100.0 µg/ml. Put shortly:
(§1)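 Nitric oxide radical scavenging was tested at 0, 25, 50, 75 and 100 µg/ml of compound.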

Test [3] in a line: Antioxidant activity assessed as DPPH radical scavenging activity at 50 ug/ml (reference value: 22 to 40.2 %). The test is classed as functional. Conditions: dose 50.0 µg/ml. Put shortly: (§2)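 DPPH radical scavenging was measured at 0, 25, 50, 75 and 100 µg/ml of each compound. Ascorbic acid was the reference.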
(The DPPH test is a chemical assay of radical scavenging.)

Test [4] can be described thus: Antioxidant activity assessed as hydrogen peroxide radical scavenging activity at 25 ug/ml (reference value: 23.6 to 43.1 %). The test is classed as functional. Conditions: dose 25.0 µg/ml. Put shortly: (§3)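 Hydrogen peroxide scavenging was measured across a compound series of 0, 25, 50, 75 and 100 µg/ml.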
The nature of test [5]: Antioxidant activity assessed as hydrogen peroxide radical scavenging activity at 75 ug/ml (reference value: 23.6 to 43.1 %). The class given is functional. Particulars: dose 75.0 µg/ml. Put shortly:
as §3

Test [6] concerns Staphylococcus aureus. In words: Antibacterial activity against Staphylococcus aureus MTCC 96 assessed as bacterial growth inhibition. The class given is functional.
Test [7] can be described thus: Antioxidant activity assessed as DPPH radical scavenging activity at 25 ug/ml (reference value: 22 to 40.2 %). The test is classed as functional. Conditions: dose 25.0 µg/ml. Put shortly: as §2
The next test deals with Pseudomonas aeruginosa. The experiment in a line: Antibacterial activity against Pseudomonas aeruginosa MTCC 1688 assessed as bacterial growth inhibition. The class given is functional.
Test [8] is described as follows: Antioxidant activity assessed as DPPH radical scavenging activity at 100 ug/ml (reference value: 22 to 40.2 %). The class given is functional. Particulars: dose 100.0 µg/ml. Put shortly: as §2
A short description of test [9]: Antioxidant activity assessed as hydrogen peroxide radical scavenging activity at 50 ug/ml (reference value: 23.6 to 43.1 %). The class given is functional. Conditions: dose 50.0 µg/ml. The method, boiled down: as §3
In the next test the test system is Bacteria. The experiment in a line: Antibacterial activity against ESBL-producing bacteria assessed as bacterial growth inhibition. The test is classed as functional. Put shortly:
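Values are minimum inhibitory concentrations (MIC) in µg/mL, determined at an outside microbiology laboratory.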

Another test deals with Enterococcus. In words: Antibacterial activity against vancomycin-resistant Enterococcus assessed as inhibition of bacterial growth. The class given is functional. Put shortly: (§4)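 Growth inhibition of the drug-resistant strain was read out as the minimum inhibitory concentration (MIC), reported in µg/mL. The same protocol was also run on an ESBL strain.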
Test [10] can be described thus: Antioxidant activity assessed as hydrogen peroxide radical scavenging activity at 100 ug/ml (reference value: 23.6 to 43.1 %). The test is classed as functional. Conditions: dose 100.0 µg/ml. The method, boiled down: as §3
A further test concerns Streptococcus pyogenes. The experiment in a line: Antibacterial activity against Streptococcus pyogenes MTCC 442 assessed as bacterial growth inhibition. The class given is functional.
In the next test the test system is Escherichia coli. The experiment in a line: Antibacterial activity against Escherichia coli MTCC 443 assessed as bacterial growth inhibition. The test is classed as functional.
The next test has as its system Plasmodium falciparum. In words: Antimalarial activity against Plasmodium falciparum assessed as parasite growth inhibition. The test is classed as functional, organism-based.
A short description of test [11]: Antioxidant activity assessed as nitric oxide radical scavenging activity at 75 ug/ml (reference value: 25.8 to 41.6 %). The class given is functional. Particulars: dose 75.0 µg/ml. The method, boiled down: as §1
A further test concerns Candida albicans. The experiment in a line: Antifungal activity against Candida albicans MTCC 227 assessed as fungal growth inhibition. The class given is functional.
Another test has as its system Aspergillus niger. In words: Antifungal activity against Aspergillus niger MTCC 282 assessed as fungal growth inhibition. The class given is functional.
Test [12] can be described thus: Antioxidant activity assessed as DPPH radical scavenging activity at 75 ug/ml (reference value: 22 to 40.2 %). The class given is functional. Particulars: dose 75.0 µg/ml. The method, boiled down: as §2
A short description of test [13]: Antioxidant activity assessed as nitric oxide radical scavenging activity at 50 ug/ml (reference value: 25.8 to 41.6 %). The class given is functional. Conditions: dose 50.0 µg/ml. The method, boiled down: as §1
Test [14] can be described thus: Antioxidant activity assessed as nitric oxide radical scavenging activity at 25 ug/ml (reference value: 25.8 to 41.6 %). The class given is functional. Particulars: dose 25.0 µg/ml. Put shortly: as §1
Test [15] relates to Staphylococcus aureus. The experiment in a line: Antibacterial activity against methicillin-resistant Staphylococcus aureus assessed as inhibition of bacterial growth. The class given is functional. Put shortly: as §4

In brackets after ≈: the same amount, converted by molar mass.

On to `COc1ccc(-n2c(SCC(=O)Nc3ccc(OC(=O)c4ccco4)cc3)nc(C)c2C(C)=O)cc1`, for which the MFC is > 1000 µg/mL in the test on Aspergillus clavatus, 250 µg/mL (≈ 495 µM) in the test on Candida albicans and > 1000 µg/mL with Aspergillus niger. The MIC is 62.5 µg/mL (≈ 124 µM) in [1]; 250 µg/mL (≈ 495 µM) in the test with Staphylococcus aureus [6]; 100 µg/mL (≈ 198 µM) with Pseudomonas aeruginosa; 500 µg/mL (≈ 989 µM) with Bacteria; 250 µg/mL (≈ 495 µM) with Enterococcus; 125 µg/mL (≈ 247 µM) in the test with Streptococcus pyogenes. In addition, the MIC with Escherichia coli was determined as 125 µg/mL (≈ 247 µM); in the test with Staphylococcus aureus [15], 500 µg/mL (≈ 989 µM). Moreover, the Activity in test [2] was determined as 84.5%; in test [3] it was 47.1%; in test [4] it was 59.3%; in [5] it was 81%; in [7], 32.5%; in test [8], 85.2%. In addition, the Activity in test [9] is 69.9%; in test [10] it was 90%; in [11], 78.9%; in [12], 66.2%; in [13], 59.3%; in test [14], 37.7%. In the test with Plasmodium falciparum, the IC50 was found to be 0.78 µg/mL (≈ 1.54 µM).

`COc1ccc(COc2ccc(NC(=O)CSc3nc(C)c(C(C)=O)n3-c3ccc(Br)cc3)cc2)cc1`: the MFC in the test on Aspergillus clavatus is 1000 µg/mL (≈ 1720 µM); in the test with Candida albicans, 500 µg/mL (≈ 861 µM); with Aspergillus niger, > 1000 µg/mL. Further, the MIC in test [1] was found to be 250 µg/mL (≈ 431 µM); in the test with Staphylococcus aureus [6] it was 250 µg/mL (≈ 431 µM); in the test with Pseudomonas aeruginosa it was 50 µg/mL (≈ 86.1 µM); in the test on Bacteria, 250 µg/mL (≈ 431 µM); in the test with Enterococcus it was 250 µg/mL (≈ 431 µM); with Streptococcus pyogenes, 125 µg/mL (≈ 215 µM). Besides, the values for the MIC with Escherichia coli and with Staphylococcus aureus [15] were 125 µg/mL (≈ 215 µM) and 500 µg/mL (≈ 861 µM), respectively. Besides, the Activity in [2] was 84.3%; in test [3], 41.3%; in test [4] it was 47%; in [5], 71%; in [7] it was 34.8%; in test [8], 73.2%. The Activity came to 60.7% in test [9]; 84.3% in test [10]; 75.3% in test [11]; 59.7% in [12]; 65.4% in test [13]; 51.7% in test [14]. The IC50 in the test with Plasmodium falciparum was found to be 1.25 µg/mL (≈ 2.15 µM).

As to `COc1ccc(-n2c(SCC(=O)Nc3ccc(OC(=O)c4cccs4)cc3)nc(C)c2C(C)=O)cc1`, the MFC was found to be 500 µg/mL (≈ 959 µM) with Aspergillus clavatus, 1000 µg/mL (≈ 1920 µM) with Candida albicans and 500 µg/mL (≈ 959 µM) in the test on Aspergillus niger. Besides, the minimum inhibitory concentration (MIC) in [1] is 25 µg/mL (≈ 47.9 µM); in the test with Staphylococcus aureus [6], 25 µg/mL (≈ 47.9 µM); in the test on Pseudomonas aeruginosa it was 12.5 µg/mL (≈ 24 µM); with Bacteria, 62.5 µg/mL (≈ 120 µM); in the test with Enterococcus, 100 µg/mL (≈ 192 µM); in the test with Streptococcus pyogenes, 50 µg/mL (≈ 95.9 µM). Also, the MIC in the test with Escherichia coli is 12.5 µg/mL (≈ 24 µM); in the test on Staphylococcus aureus [15], 100 µg/mL (≈ 192 µM). The Activity in [2] came out at 81.7%; in test [3], 56.1%; in [4], 39.4%; in test [5], 76.4%; in [7], 46.8%; in [8], 81.6%. Also, the Activity in [9] is 61%; in [10], 82.3%; in test [11] it was 76.8%; in [12], 68.1%; in test [13], 69.1%; in [14], 42.3%. The IC50 with Plasmodium falciparum came to 0.45 µg/mL (≈ 0.863 µM).

Regarding `CC(=O)c1c(C)nc(SCC(=O)Nc2ccc(OCc3ccccc3)cc2)n1-c1ccc(F)cc1`, the MFC in the test with Aspergillus clavatus was > 1000 µg/mL; with Candida albicans, 1000 µg/mL (≈ 2040 µM); with Aspergillus niger, > 1000 µg/mL. The MIC was determined as 62.5 µg/mL (≈ 128 µM) in [1]; 500 µg/mL (≈ 1020 µM) in the test on Staphylococcus aureus [6]; 125 µg/mL (≈ 255 µM) in the test with Pseudomonas aeruginosa; 125 µg/mL (≈ 255 µM) in the test with Bacteria; 250 µg/mL (≈ 511 µM) with Enterococcus; 250 µg/mL (≈ 511 µM) with Streptococcus pyogenes. The values for the MIC with Escherichia coli and with Staphylococcus aureus [15] were 100 µg/mL (≈ 204 µM) and 1000 µg/mL (≈ 2040 µM), respectively. For the same compound, the Activity in [2] amounted to 85.9%; in test [3], 56.2%; in test [4], 47.4%; in test [5] it was 84%; in [7] it was 46.8%; in test [8] it was 84.7%. Also, the Activity in test [9] came to 63.7%; in test [10] it was 91.8%; in [11], 72.4%; in [12], 62.3%; in test [13], 60.8%; in [14] it was 45.7%. In addition, in the test on Plasmodium falciparum, the IC50 turned out to be 0.45 µg/mL (≈ 0.919 µM).
